High-throughput results deposited in PubChem by Sanford-Burnham Center for Chemical Genomics.
PPC-1+TRAIL kill = compounds killing PPC-1 cancer cells with TRAIL present (potentiator screen, no TRAIL-free arm); cell killing (% activity), % at 4 µM or 5 µM; PPC-1 cells + TRAIL, ATPLite viability luminescence; 220,000 tested, 0.41% active;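 active = cell killing above 50% in the first pass at 4 µM, then a duplicate retest at 5 µM averaging 50% or more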;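 also: plate controls were cells with TRAIL plus DMSO for no effect and medium-only wells lacking cells for full effect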
MIN6 prolif = induces beta-cell replication in MIN6 cells | MIN6 cells proliferation, ATPlite luminescence, 48 h; cells starved in 0.2% serum; 100% = growth in 10% serum | proliferation, % at 10 µM | 330,000 tested, 0.29% active | AID 2380;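 active = compounds whose signal lies at least 3.5 SD above the mean of all wells on their plate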;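 also: 0% = DMSO-treated cells in low-serum medium and 100% = 10% serum control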
FLuc inhib CS = inhibits firefly luciferase, flagging false hits in luciferase inhibition screens | ATPLite firefly luciferase biochemical luminescence, 10 min | inhibition, % at 10 µM | 200,000 tested, 1.5% active | AID 1006;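 active = inhibition above about 50% when tested at 10 µM, limit read from the data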
Target sequence (P08659 whole entry, looked up): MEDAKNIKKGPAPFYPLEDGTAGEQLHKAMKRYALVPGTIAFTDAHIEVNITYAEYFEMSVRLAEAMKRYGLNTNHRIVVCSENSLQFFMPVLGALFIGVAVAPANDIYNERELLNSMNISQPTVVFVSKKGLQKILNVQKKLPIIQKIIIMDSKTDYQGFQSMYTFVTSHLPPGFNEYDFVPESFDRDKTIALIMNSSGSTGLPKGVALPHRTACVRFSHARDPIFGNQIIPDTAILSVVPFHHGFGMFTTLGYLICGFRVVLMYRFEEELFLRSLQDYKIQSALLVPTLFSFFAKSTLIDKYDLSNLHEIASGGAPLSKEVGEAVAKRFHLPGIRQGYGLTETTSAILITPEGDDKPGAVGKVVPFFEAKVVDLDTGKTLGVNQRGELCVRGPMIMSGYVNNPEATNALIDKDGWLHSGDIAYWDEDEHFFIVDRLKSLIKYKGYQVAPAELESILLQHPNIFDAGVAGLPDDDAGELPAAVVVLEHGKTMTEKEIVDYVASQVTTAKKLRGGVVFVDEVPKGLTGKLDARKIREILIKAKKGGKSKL
iPSC survival up = hiPSC single-cell survival enhancement | ATPlite luminescence; 100% = ROCK inhibitor wells, 0% = DMSO | survival enhancement, % at 20 µM | 360,000 tested, 0.044% active | AID 602274; in the data active = survival enhancement above about 18%;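 also: cells exposed to compounds for 16 hours before the ATP read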
C8 TRAIL sens = caspase-8 TRAIL sensitization; NB7+C8 cells + TRAIL, ATPlite viability luminescence; inhibition (viability loss, TRAIL sensitization), % at 10 µM; 360,000 tested, 1% active;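 active = compounds causing at least 50% loss of cell viability in the single-dose screen, relative to plate controls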
FLuc act counter = firefly luciferase counter-screen for stimulation assays; ATPlite luciferase biochemical, luminescence, 10 min; 0 = ATP-free wells, 1 = DMSO control; activation factor at 10 µM; 200,000 tested, under 10 active; AID 1027;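 active = luciferase activation factor, scaled between plate controls, of at least 2 with compound at 10 µM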
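System: luciferase plus luciferin reagent, cell-free; medium: PBS as buffer for the ATP substrate; dosing: test compounds dosed from 2 mM stocks in 100% DMSO; timing: 10 min post-reagent at room temperature; measured by: luminescence measurement of luciferase light output; evaluation: luciferase activation, seen as luminescence increase over controls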
The depositor's hits bear a star; nt = no result given. Compounds with a hit are over-represented: about 1.8% of the library has one in this group of screens.

SMILES	PPC-1+TRAIL kill	MIN6 prolif	FLuc inhib CS	iPSC survival up	C8 TRAIL sens	FLuc act counter
CC(=O)c1ccc(N/C=C\C(=O)c2ccc(C)cc2)cc1	28	-1	17	0	17	0.8
COc1ccc(Cn2c(SCc3ccc(C)cc3)nc3cc(OC)c(OC)cc3c2=N)cc1Cl	25	-6	-1	-5	93*	1
N#Cc1ccccc1NC(=O)c1ccc2c(Cl)c3c(nc2c1)CCCC3	37	0	50*	-1	20	0.5
CCOc1cc(C2NN=C(c3ccc(C)cc3)S2)ccc1O (centres undefined)	18	nt	21	0	39	0.8
COC(=O)CC(NC(=O)c1ccc(C)cc1)c1ccc2c(c1)OCO2 (centres undefined)	9	-3	-2	2	-9	1
COc1ccc(N2CCN(C(=O)C(Cc3ccccc3)n3cccc3)CC2)cc1 (centres undefined)	82*	-4	-8	-4	-8	1.1
CCC(=O)N1CCN(c2ccc(NC(=O)c3ccc([N+](=O)[O-])o3)cc2Cl)CC1	31	nt	-4	1	70*	1
CC1(Cc2ccc3c(c2)OCO3)C(=O)Nc2c(Cl)ccc(Cl)c21 (centres undefined)	nt	nt	nt	-2	-17	nt
C[C@@H]1COc2cccc(N3CCC[C@@H]3CO)c2S(=O)(=O)N1	nt	nt	nt	1	3	nt
CN(C)c1ccc(N=Nc2nc3ccccc3n2C)cc1	5	-6	nt	-1	95*	nt
COCCCN1C(=O)C(CC(=O)NC2CC2)CC(C(=O)N(C(C)C)C(C)C)=C1C (centres undefined)	nt	nt	nt	0	-1	nt
Cc1ccc(C)c(NC(=O)CN(C)C(=O)c2ccc(COc3ccccc3)cc2)c1	nt	nt	nt	0	-10	nt
CCCCC(CC)CN1C(=O)/C(=C/c2ccncc2)SC1=S (centres undefined)	3	-4	0	0	86*	1
Cc1ccccc1Cn1cc(NC(=O)CCCn2nc([N+](=O)[O-])cc2C)cn1	0	-2	-6	1	-5	1.1
CCOc1cccc2cc(-c3nnc(NCc4ccco4)s3)c(=O)oc12	14	-5	14	0	55*	0.9
COc1ccc2c(c1OC)C(=O)N(c1cccc(C)c1)C2	15	-3	84*	-4	65*	0.2
O=C(Nc1ccccc1)c1cc(C2CCCN(C(=O)c3ccccc3)C2)on1 (centres undefined)	nt	nt	nt	-2	4	nt
O=C(NC1CCCCC1)C(c1cccnc1)N(C(=O)CCl)c1cccc(Cl)c1 (centres undefined)	12	-5	-7	-2	98*	1.1
O=C1N/C(=C\c2ccc(O)cc2)C(=O)c2ccccc21	8	-6	93*	0	25	0.1
Cc1cc(C(=O)CCl)c(C)n1CCc1ccccc1	25	-5	-2	nt	nt	1
Cc1cc(C)c(C)c(S(=O)(=O)N2CCCN(C)CC2)c1C	nt	-2	nt	0	4	nt
COc1ccccc1-c1cc2nc(-c3ccccc3)cc(N3CCN(C(=O)c4ccoc4)CC3)n2n1	nt	nt	nt	6	74*	nt
CCNC(=O)C1(C)CCN(C(=O)c2cccc(C#N)c2)C1 (centres undefined)	nt	nt	nt	4	-10	nt
COCCN1C[C@@H](CO)O[C@@H](n2cnc3c(NCCCO)ncnc32)C1	nt	nt	nt	1	5	nt
CN(/N=C/c1cccnc1)c1cnc2ccccc2n1	10	-6	51*	-1	31	0.5
SMILES	PPC-1+TRAIL kill	MIN6 prolif	FLuc inhib CS	iPSC survival up	C8 TRAIL sens	FLuc act counter
Cc1cnc2c(c1)C(=O)c1ccccc1-2	nt	-3	nt	0	11	nt
Cc1cc(NC2CCCC2)n2nc(C)c(-c3ccccc3)c2n1	nt	-5	nt	1	-1	nt
CCC[C@H](CN[C@@H](CNC)[C@H](C)CC)NCCc1cc(C(F)(F)F)cc(C(F)(F)F)c1	nt	-9	nt	-5	88*	nt
CC1(C(=O)Nc2ccc3ccccc3c2)CCC(=O)N1C1CC1 (centres undefined)	nt	nt	nt	1	-15	nt
CN=c1sc(C(=O)Nc2ccccc2)c(C)n1C	-2	2	-2	-3	2	1
COc1ccc(C[C@@H]2OC3(C=CC(=O)C=C3)O[C@H]2Cc2ccc(OC)cc2)cc1	nt	nt	nt	-1	93*	nt
COc1ccccc1CN1CC(C(=O)NCC2(O)CCCCC2)CCC1=O (centres undefined)	nt	nt	nt	-1	-6	nt
Clc1ccc(-c2nc(-c3cnccn3)no2)cc1	25	-2	nt	-1	53*	nt
CCOC(=O)Cc1csc(NC(=O)c2cc3c(s2)CCCC3)n1	48	-6	61*	-3	54*	0.4
COC(=O)C1=C(C(=O)OC)[C@@H]2N(C)c3ccccc3[C@@]23C[C@@H](C(=O)OC)N(C(=O)c2cccs2)C3=N1	18	-1	nt	-2	10	nt
CN=c1scc(-c2ccccc2F)n1/N=C/c1ccc[nH]1	44	-6	97*	-6	88*	0
O=C(CSc1nc2ccccc2c(=O)[nH]1)Nc1ccc([N+](=O)[O-])cc1	nt	-4	nt	4	61*	nt
COc1c(C)cc(Br)cc1C(=O)NC(=S)NCc1ccco1	nt	-7	nt	0	9	nt
CCCC#Cc1ccc2c(c1)O[C@H](CN(C)C(=O)CC1CC1)[C@H](C)CN([C@@H](C)CO)S2(=O)=O	nt	nt	nt	1	5	nt
Cc1ccc(C(=O)NC2CCCCCCC2)c(Cl)c1	nt	-4	nt	0	61*	nt
CN1C(=O)[C@H]2[C@@H](c3ccc(C(F)(F)F)cc3)N[C@]3(CCCN(Cc4ccc(Cl)cc4)C3=O)[C@H]2C1=O	nt	nt	nt	-3	-3	nt
Fc1ccc(-n2nnc(-c3cccnc3)n2)cc1	28	2	15	-1	-1	0.8
Cc1ccc(/C=C(\C#N)C(=O)Nc2cccc(C)n2)cc1	nt	-4	nt	0	-12	nt
C/C=C/c1ccc(OCC(=O)Nc2cc(S(=O)(=O)N3CCOCC3)ccc2N2CCCC2)c(OC)c1	nt	1	nt	0	-2	nt
O=C(NC(=S)Nc1ccccc1)c1ccc(-c2ccccc2)cc1	54*	-4	9	-1	-10	0.9
CCC(=O)Oc1ccc(NC(=O)c2ccco2)cc1	13	-2	61*	0	-1	0.4
COc1ccccc1CCC(=O)Nc1ccc(S(=O)(=O)Nc2ncccn2)cc1	nt	nt	nt	3	12	nt
c1ccc(-c2ccc(-c3cn4c(n3)CCC4)cc2)cc1	50	-3	65*	-5	72*	0.3
CCOc1cccc(/C=N/NC(=S)Nc2ccccc2[N+](=O)[O-])c1O	20	-4	0	2	53*	1
O=C(CCNS(=O)(=O)c1ccccc1)OCc1ccc([N+](=O)[O-])cc1	nt	nt	nt	1	-5	nt
COc1ccc(OC)c(NC(=O)c2cc(-c3cc(Cl)ccc3O)n[nH]2)c1	7	-6	-5	3	51*	1.1
COC(=O)c1cccc(NC(=O)CCN2C(=O)C3CC=CCC3C2=O)c1 (centres undefined)	nt	-1	nt	0	-5	nt
O=C(Nc1ccccc1)Nc1ncc([N+](=O)[O-])s1	24	-5	27	-1	55*	0.7
O=C(Nc1ccccc1)Nc1ccc(C(=O)N2CCOCC2)cc1	43	-4	55*	-2	11	0.4
